Here are results for 19 compounds from ChEMBL document CHEMBL1122229, “alpha-adrenoreceptor reagents. 1. Synthesis of some 1,4-benzodioxans as selective presynaptic alpha 2-adrenoreceptor antagonists and potential antidepressants” (J Med Chem, 1983).

The source made the active and inactive calls. No cut-off for these calls is given here.

Test [1] has as its system Alpha-2 adrenergic receptor (Rattus norvegicus). Description: In vitro presynaptic agonist potency at Alpha-2 adrenergic receptor in rat or mouse vas deferens relative to clonidine; IA means inactive.
Test [2] has as its target T1, Adrenergic receptor alpha-1 (Rattus norvegicus) (UniProt P15823+P23944+P43140). In words: Ratio of presynaptic antagonist potency to postsynaptic antagonist potency. It counts as functional.
Test [3] addresses T1, Adrenergic receptor alpha-1 (Rattus norvegicus). In words: In vitro postsynaptic agonist potency at alpha-1 adrenergic receptor in rat anococcygeus muscle relative to phenylephrine. It counts as functional, tissue-based.
The nature of test [4]: In vitro antagonism at Alpha-2 adrenergic receptor in rat or mouse vas deferens relative to RX781094. It counts as functional. In a few lines:
(§1)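 Prostatic half of vas deferens from male Sprague–Dawley rats (200–250 g; Krebs, 30 °C, 95% O2/5% CO2, 0.1 Hz, 3-ms, 40 V) or from mice (magnesium-free Krebs, 100–140 V). Tension 0.5 g; isometric twitch recording. […] The concentration giving 50% reversal of the inhibition was compared with standard 5 in the same tissue.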

Test [5] concerns the target T1, Adrenergic receptor alpha-1 (Rattus norvegicus). In words: In vitro postsynaptic antagonist potency at alpha-1 adrenergic receptor in rat anococcygeus relative to compound 5 (RX781094). It counts as functional.
The target of test [6] is T2, Adrenergic receptor alpha-2 (Rattus norvegicus) (UniProt P22086+P19328+P22909). In words: In vitro presynaptic agonist potency at alpha-2 adrenergic receptor in rat or mouse vas deferens relative to clonidine; IA means inactive. It counts as functional, tissue-based. In a few lines: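 Field-stimulated rat or mouse vas deferens (Krebs, 30 °C, 95% O2/5% CO2, 3-ms pulses at 0.1 Hz) with isometric twitch recording. […] Standard dose-response curves were run before and after the analogue's curve.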
T2 sequence (P19328 whole entry, looked up): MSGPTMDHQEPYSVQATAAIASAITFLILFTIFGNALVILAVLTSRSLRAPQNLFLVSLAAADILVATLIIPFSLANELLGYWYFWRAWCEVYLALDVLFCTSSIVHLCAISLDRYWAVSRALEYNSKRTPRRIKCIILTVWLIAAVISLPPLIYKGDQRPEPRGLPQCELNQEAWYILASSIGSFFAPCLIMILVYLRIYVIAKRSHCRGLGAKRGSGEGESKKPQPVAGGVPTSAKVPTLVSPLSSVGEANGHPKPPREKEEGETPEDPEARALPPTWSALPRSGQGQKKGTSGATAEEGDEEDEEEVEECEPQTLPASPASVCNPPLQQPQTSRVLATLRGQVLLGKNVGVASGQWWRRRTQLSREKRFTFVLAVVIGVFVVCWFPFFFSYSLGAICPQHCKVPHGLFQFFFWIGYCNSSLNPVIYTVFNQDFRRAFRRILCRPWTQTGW
T2 sequence (P22086 whole entry, looked up): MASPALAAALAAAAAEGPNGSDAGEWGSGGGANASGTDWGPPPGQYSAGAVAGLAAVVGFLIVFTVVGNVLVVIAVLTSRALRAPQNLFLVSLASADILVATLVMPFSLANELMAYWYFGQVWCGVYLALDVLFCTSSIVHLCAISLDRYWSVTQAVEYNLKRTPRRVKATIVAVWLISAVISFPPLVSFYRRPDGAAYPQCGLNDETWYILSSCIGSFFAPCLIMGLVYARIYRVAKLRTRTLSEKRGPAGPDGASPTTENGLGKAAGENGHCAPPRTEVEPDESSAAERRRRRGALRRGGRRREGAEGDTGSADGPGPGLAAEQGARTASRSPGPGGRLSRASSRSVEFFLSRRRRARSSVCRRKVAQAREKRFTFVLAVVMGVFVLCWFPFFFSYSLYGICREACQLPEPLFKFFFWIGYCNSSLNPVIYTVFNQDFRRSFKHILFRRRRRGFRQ
T2 sequence (P22909 whole entry, looked up): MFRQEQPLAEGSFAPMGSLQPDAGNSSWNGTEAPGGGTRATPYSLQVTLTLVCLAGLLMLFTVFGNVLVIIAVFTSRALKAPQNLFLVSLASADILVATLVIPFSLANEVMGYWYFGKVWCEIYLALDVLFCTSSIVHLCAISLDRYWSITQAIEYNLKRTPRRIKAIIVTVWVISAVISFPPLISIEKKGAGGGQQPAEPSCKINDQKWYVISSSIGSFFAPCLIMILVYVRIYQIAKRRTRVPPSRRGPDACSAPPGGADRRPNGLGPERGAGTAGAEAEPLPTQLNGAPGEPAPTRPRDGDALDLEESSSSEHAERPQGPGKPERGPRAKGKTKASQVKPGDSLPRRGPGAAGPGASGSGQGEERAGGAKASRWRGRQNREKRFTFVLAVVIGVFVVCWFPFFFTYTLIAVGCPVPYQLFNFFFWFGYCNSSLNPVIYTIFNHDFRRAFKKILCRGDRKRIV

Test [7] deals with T1, Adrenergic receptor alpha-1 (Rattus norvegicus). In words: In vitro postsynaptic antagonist potency at alpha-1 adrenergic receptor in rat anococcygeus. Taken as standard. It counts as functional.
Test [8] shares this target. In words: In vitro postsynaptic agonist potency at alpha-1 adrenergic receptor in rat anococcygeus muscle relative to phenylephrine; IA means inactive. The format is functional, tissue-based. An outline of the steps:
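Rat anococcygeus muscle (male Sprague–Dawley rats, 200–250 g) suspended at 0.5 g initial tension in a 50-mL organ bath. […] Standard dose-response curves were run before and after the analogue's curve.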

Test [9] relates to Alpha-2 adrenergic receptor (Rattus norvegicus). In words: In vitro presynaptic antagonist potency at alpha-2 adrenergic receptor in rat or mouse vas deferens; IA means compound is inactive.
For test [10] the test system is unchanged. In words: In vitro presynaptic agonist potency at alpha-2 adrenergic receptor in rat or mouse vas deferens relative to clonidine; IA means inactive.
For test [11], the target named is T2, Adrenergic receptor alpha-2 (Rattus norvegicus). In words: In vitro presynaptic agonist potency at alpha-2 adrenergic receptor in rat or mouse vas deferens relative to clonidine. The format is functional, tissue-based. In a few lines:
(§2)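 Field-stimulated rat or mouse vas deferens under 0.5 g tension, at 0.1 Hz with 3-ms pulses, 30 °C, gassed with 95% O2/5% CO2. Contractions were recorded isometrically. Standard dose-response curves were run before and after each analogue curve. Potency was expressed relative to the standard in the same experiment.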

The target of test [12] is T1, Adrenergic receptor alpha-1 (Rattus norvegicus). In words: In vitro postsynaptic antagonist potency at alpha-1 adrenergic receptor in rat anococcygeus relative to compound 5 (RX781094); IA means compound is inactive. It counts as functional.
Test [13] has the same target. Description: In vitro postsynaptic antagonist potency at alpha-1 adrenergic receptor in rat anococcygeus. It counts as functional.
Test [14] shares this target. In words: In vitro postsynaptic antagonist potency at alpha-1 adrenergic receptor in rat anococcygeus relative to compound 5 (RX781094); AG means compound is agonist. It counts as functional. To be noted: filed as agonist.
For test [15], the system named is Alpha-2 adrenergic receptor (Rattus norvegicus). In words: In vitro presynaptic agonist potency at alpha-2 adrenergic receptor in rat or mouse vas deferens relative to clonidine; Inactive.
Test [16] has as its target Adrenergic receptor alpha-2 (Homo sapiens) (UniProt P08913+P18825+P18089). In words: In vitro presynaptic antagonist potency at Alpha-2 adrenergic receptor in rat or mouse vas deferens relative to compound 5 (RX781094). It counts as functional, tissue-based. An outline of the steps:
as §1

Test [17] addresses T3, Adenosine receptor A2b (Rattus norvegicus) (UniProt P29276).
T3 sequence (whole entry): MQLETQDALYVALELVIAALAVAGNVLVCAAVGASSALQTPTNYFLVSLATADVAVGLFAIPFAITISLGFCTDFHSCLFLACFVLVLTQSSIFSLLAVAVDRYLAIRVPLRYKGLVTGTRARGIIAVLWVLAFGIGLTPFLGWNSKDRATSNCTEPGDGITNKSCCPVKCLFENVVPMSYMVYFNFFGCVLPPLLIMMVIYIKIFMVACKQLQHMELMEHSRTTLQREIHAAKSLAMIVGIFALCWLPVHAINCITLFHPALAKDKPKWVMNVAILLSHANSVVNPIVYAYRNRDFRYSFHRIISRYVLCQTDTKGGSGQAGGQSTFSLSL
In words: In vitro presynaptic agonist potency at Alpha-2 adrenergic receptor in rat or mouse vas deferens relative to clonidine; IA means inactive. The format is functional, tissue-based. An outline of the steps: as §2

Test [18] addresses T3, Adenosine receptor A2b (Rattus norvegicus). In words: In vitro presynaptic agonist potency at Alpha-2 adrenergic receptor in rat or mouse vas deferens relative to clonidine. The format is functional, tissue-based. In a few lines:
as §2

Test [19] shares this target. Description: In vitro presynaptic antagonist potency at alpha-2 adrenergic receptor in rat or mouse vas deferens; IA means inactive. The format is functional. An outline of the steps: as §1
Test [20] concerns Alpha-1 adrenergic receptor (Rattus norvegicus). In words: In vitro postsynaptic agonist potency at alpha-1 adrenergic receptor in rat anococcygeus.

T1 sequence (P15823 whole entry, looked up): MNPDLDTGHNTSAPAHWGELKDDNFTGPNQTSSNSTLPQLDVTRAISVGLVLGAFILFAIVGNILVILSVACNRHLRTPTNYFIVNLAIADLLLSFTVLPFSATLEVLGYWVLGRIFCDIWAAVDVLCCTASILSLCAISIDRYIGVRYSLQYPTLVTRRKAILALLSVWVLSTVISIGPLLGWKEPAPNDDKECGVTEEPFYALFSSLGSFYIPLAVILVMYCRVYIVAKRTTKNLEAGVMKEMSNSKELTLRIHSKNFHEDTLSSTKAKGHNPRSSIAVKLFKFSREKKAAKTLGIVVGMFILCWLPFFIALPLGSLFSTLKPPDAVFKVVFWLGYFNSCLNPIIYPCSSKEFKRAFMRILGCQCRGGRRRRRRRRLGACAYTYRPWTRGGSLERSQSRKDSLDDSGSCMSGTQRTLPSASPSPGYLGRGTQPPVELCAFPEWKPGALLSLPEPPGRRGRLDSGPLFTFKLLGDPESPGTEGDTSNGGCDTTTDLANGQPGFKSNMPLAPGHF
T1 sequence (P23944 whole entry, looked up): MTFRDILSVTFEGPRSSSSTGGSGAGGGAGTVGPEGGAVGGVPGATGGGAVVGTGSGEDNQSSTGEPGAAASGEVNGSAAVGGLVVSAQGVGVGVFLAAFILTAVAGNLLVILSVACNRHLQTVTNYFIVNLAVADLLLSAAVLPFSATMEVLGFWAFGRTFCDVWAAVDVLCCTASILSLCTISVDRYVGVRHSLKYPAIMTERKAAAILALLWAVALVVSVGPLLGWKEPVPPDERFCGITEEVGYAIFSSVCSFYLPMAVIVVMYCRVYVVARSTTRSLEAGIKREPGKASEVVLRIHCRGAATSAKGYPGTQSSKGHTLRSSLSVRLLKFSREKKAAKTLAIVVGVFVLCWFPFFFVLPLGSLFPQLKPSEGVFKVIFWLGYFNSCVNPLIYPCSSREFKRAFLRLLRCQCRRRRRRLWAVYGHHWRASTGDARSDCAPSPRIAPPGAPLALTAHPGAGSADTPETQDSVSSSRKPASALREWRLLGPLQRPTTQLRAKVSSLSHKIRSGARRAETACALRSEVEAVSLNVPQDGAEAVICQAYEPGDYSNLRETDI
T1 sequence (P43140 whole entry, looked up): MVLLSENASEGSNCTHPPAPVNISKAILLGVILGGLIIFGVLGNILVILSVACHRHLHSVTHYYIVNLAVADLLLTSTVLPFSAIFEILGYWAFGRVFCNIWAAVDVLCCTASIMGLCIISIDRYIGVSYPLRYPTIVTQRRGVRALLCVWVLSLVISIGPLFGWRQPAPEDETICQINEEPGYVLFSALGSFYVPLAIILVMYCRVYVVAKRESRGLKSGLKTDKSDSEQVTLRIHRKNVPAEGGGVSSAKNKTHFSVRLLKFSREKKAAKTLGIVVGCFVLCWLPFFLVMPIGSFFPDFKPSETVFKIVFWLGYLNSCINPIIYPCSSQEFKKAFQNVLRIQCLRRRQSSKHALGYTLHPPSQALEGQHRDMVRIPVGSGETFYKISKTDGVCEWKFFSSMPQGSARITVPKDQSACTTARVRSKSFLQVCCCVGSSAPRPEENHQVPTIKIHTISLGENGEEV

As for `Brc1cc2c(cc1Br)OC(C1=NCCN1)CO2` (stereo not given), in test [1], the Agonist potency result was “inactive”. Further, in [2], the Selectivity was found to be 0.01. The Agonist potency in test [3] was 0.02. Moreover, the Antagonist potency stood at 0.001 in test [4] and 0.1 in test [5].
For `c1ccc2c(c1)OCC(C1=NCCN1)O2` (stereo not given), the Agonist potency entry in test [6] and in test [8] was “inactive” in each case. For the same compound, the Antagonist potency in [7] came to 1.
As to `COCC/N=C(\N)C1COc2ccccc2O1` (stereo not given), the Agonist potency entry in test [6] and in test [8] was “inactive” throughout. Also, the Antagonist potency entry in test [9] was “inactive”. The compound further returned an Antagonist potency in test [5] of 0.1.
Take `N/C(=N\CC(=O)O)C1COc2ccccc2O1` (stereo not given): the Agonist potency result in test [1] and in test [8] was “inactive” throughout. For the same compound, the Antagonist potency in [4] was <0.0003; in test [5], < 0.023.
As to `Nc1noc(C2COc3ccccc3O2)n1` (stereo not given), the Antagonist potency entry in test [10] and in test [12] was “inactive” in each case. In addition, the Agonist potency result in [8] is “inactive”. Also, in [11], the Agonist potency is 0.0001.
As to `NC(=NO)C1COc2ccccc2O1` (stereo not given), in test [13], the Antagonist potency is 0.01. For the same compound, the Agonist potency result in [6] is “inactive”.
For the compound `c1ccc2c(c1)OCC(C1=NCCS1)O2` (stereo not given), the Agonist potency result in [6] and in test [8] was “inactive” each time. In addition, the Antagonist potency result in test [9] and in test [12] was “inactive” each time.
As to `Clc1cccc2c1OC(C1=NCCN1)CO2` (stereo not given), the Agonist potency in test [3] is 0.4; in [11] it was 0.67. The results for the Antagonist potency result in [14] and in test [4] were “Agonist” and 0.49, respectively.
On to `Cc1ccc(C)c2c1OCC(C1=NCCN1)O2` (stereo not given), for which the Agonist potency was found to be 2.5 in test [3] and 0.19 in test [11]. The Antagonist potency entry in test [14] is “Agonist”; in test [4] it was 0.005.
In test [3], `Oc1cccc2c1OCC(C1=NCCN1)O2` (stereo not given) showed an Agonist potency of 0.017. In addition, the Antagonist potency result was “Agonist” in test [14] and 0.018 in test [4]. Moreover, the Agonist potency entry in test [15] is “inactive”.
As to `COc1cc2c(cc1OC)OC(C1=NCCN1)CO2` (stereo not given), the Antagonist potency in test [16] was 0.015; in [5], 0.05. Besides, the Selectivity in [2] amounted to 0.3. Also, the Agonist potency result in test [8] and in [15] was “inactive” each time.
`CC(C)c1cccc2c1OCC(C1=NCCN1)O2` (stereo not given): the results for the Agonist potency in test [3] and in test [11] were 0.5 and 0.1, respectively. The compound also gave an Antagonist potency in test [5] of 1. The Antagonist potency result in test [17] was “inactive”.
For the compound `N=C(NN1CCOCC1)C1COc2ccccc2O1` (stereo not given), the Agonist potency entry in [6] and in test [8] was “inactive” throughout. Further, the Antagonist potency entry in test [9] and in test [12] was “inactive” each time.
As to `Cc1cccc2c1OCC(C1=NCCN1)O2` (stereo not given), the Agonist potency in test [18] stood at 0.1; in [3] it was 1. Besides, the Antagonist potency result in [14] is “Agonist”; in test [4], 0.13.
With `Oc1cc2c(cc1O)OC(C1=NCCN1)CO2` (stereo not given), in [13], the Antagonist potency is > 6. Moreover, the Antagonist potency result in test [19] was “inactive”. Moreover, the Agonist potency in test [11] turned out to be 0.0006; in [20] it was 0.018.
`Nc1nc(N)nc(C2COc3ccccc3O2)n1` (stereo not given): the Antagonist potency result in test [9] and in test [12] was “inactive” in each case. Besides, the Agonist potency entry in test [8] and in test [15] was “inactive” each time.
For `c1ccc2c(c1)OCC(c1nn[nH]n1)O2` (stereo not given), the Agonist potency entry in [6] and in [8] was “inactive” in each case. Besides, the Antagonist potency entry in test [9] and in [12] was “inactive” throughout.
`Oc1ccc2c(c1)OCC(C1=NCCN1)O2` (stereo not given): the Agonist potency in [3] came to 0.55; in test [11], 0.015. Also, the figures for the Antagonist potency result in test [14] and in [4] were “Agonist” and 0.017, respectively.
Turning to `COc1ccccc1OCC1=NCCN1`, the Agonist potency in test [3] was determined as 10; in test [11] it was 0.001. The Antagonist potency result in test [10] and in [12] was “inactive” each time.
